Values belong to the compound of their own block, whether it stands above or below them.
How the values were obtained:
[1] = Cmax in HIV-1 infected patient at 300 mg, po qd coadministered with 100 mg of ritonavir, po qd and NRTI; type: ADME, organism-based; design: dose 300 mg, route oral; conditions: human, in vivo
Method in brief: (§1)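 Retrospective steady-state TDM data from HIV-1-infected adults (n = 17 per group, matched for sex, age, ethnicity and body weight), taken after at least 2 weeks on therapy. Plasma sampled before dosing and at 1, 2, 4, 6, 9, 12 and 24 h, with food of approximately 2,500 kJ (21% fat). Drug levels measured by validated LC-MS/MS; parameters from noncompartmental analysis; geometric means (90% CI).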

[2] = AUC in HIV-1 infected patient at 300 mg, po qd coadministered with 100 mg of ritonavir, po qd and NRTI; type: ADME, organism-based; conditions: human, plasma; method in brief: as §1
[3] = Half life in HIV-1 infected patient at 300 mg, po qd coadministered with 400 mg, po bid and 100 mg, po bid of Lopinavir and ritonavir respectively; type: ADME, organism-based; conditions: human, in vivo; method in brief: as §1
[4] = AUC in HIV-1 infected patient at 300 mg, po qd coadministered with 400 mg, po bid and 100 mg, po bid of Lopinavir and ritonavir respectively; type: ADME, organism-based; conditions: human, plasma; method in brief: as §1
[5] = Apparent oral clearance in HIV-1 infected patient at 300 mg, po qd coadministered with 400 mg, po bid and 100 mg, po bid of Lopinavir and ritonavir respectively; type: ADME, organism-based; conditions: human, in vivo; method in brief: as §1
[6] = Half life in HIV-1 infected patient at 300 mg, po qd coadministered with 100 mg of ritonavir, po qd and NRTI; type: ADME, organism-based; conditions: human, in vivo; method in brief: as §1
[7] = Oral clearance in HIV-1 infected patient at 300 mg, po qd coadministered with 100 mg of ritonavir, po qd and NRTI; type: ADME, organism-based; conditions: human, in vivo; method in brief: as §1
[8] = Cmax in HIV-1 infected patient at 300 mg, po qd coadministered with 400 mg, po bid and 100 mg, po bid of Lopinavir and ritonavir respectively; type: ADME, organism-based; design: dose 300 mg, route oral; conditions: human, in vivo; method in brief: as §1
[9] = Cmax in HIV-1 infected patient at 100 mg, po bid coadministered with 400 mg, po bid of Lopinavir and 300 mg, po qd of atazanavir; type: ADME, organism-based; design: dose 100 mg, route oral; conditions: human, in vivo; method in brief: as §1
Homo sapiens [10] = experiment: Apparent oral clearance in HIV-1 infected patient at 100 mg, po bid coadministered with 400 mg, po bid of Lopinavir and NRTI; type: ADME, organism-based; conditions: in vivo
Method in brief: (§2)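 HIV-1-infected adults on LPV-RTV gel capsules plus NRTI (n = 17, matched pairs) at steady state after at least 2 weeks of therapy, under a standardized routine TDM protocol with food of approximately 2,500 kJ (21% fat). Plasma sampled predose and at 1, 2, 4, 6, 9 and 12 h. Concentrations by validated LC-MS/MS; noncompartmental parameters given as geometric means (90% CI).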

[11] = Cmax in HIV-1 infected patient at 100 mg, po qd coadministered with 300 mg, po qd of atazanavir and NRTI; conditions: human, in vivo
[12] = Cmax in HIV-1 infected patient at 100 mg, po bid coadministered with 400 mg, po bid of Lopinavir and NRTI; type: ADME, organism-based; design: dose 100 mg, route oral; conditions: human, in vivo; method in brief: as §2
Homo sapiens [13] = experiment: Apparent oral clearance in HIV-1 infected patient at 100 mg, po qd coadministered with 300 mg, po qd of atazanavir and NRTI; conditions: in vivo
[14] = AUC in HIV-1 infected patient at 100 mg, po bid coadministered with 400 mg, po bid of Lopinavir and NRTI; type: ADME, organism-based; conditions: human, plasma; method in brief: as §2
[15] = Half life in HIV-1 infected patient at 100 mg, po bid coadministered with 400 mg, po bid of Lopinavir and NRTI; conditions: human, in vivo
[16] = AUC in HIV-1 infected patient at 100 mg, po qd coadministered with 300 mg, po qd of atazanavir and NRTI; conditions: human, plasma
[17] = AUC in HIV-1 infected patient at 100 mg, po bid coadministered with 400 mg, po bid of Lopinavir and 300 mg, po qd of atazanavir; type: ADME, organism-based; conditions: human, plasma; method in brief: as §1
[18] = Half life in HIV-1 infected patient at 100 mg, po bid coadministered with 300 mg, po qd of atazanavir and NRTI; conditions: human, in vivo
[19] = Apparent oral clearance in HIV-1 infected patient at 400 mg, po bid coadministered with 100 mg, po bid of ritonavir and 300 mg, po qd of atazanavir; type: ADME, organism-based; conditions: human, in vivo; method in brief: as §1
[20] = Cmax in HIV-1 infected patient at 400 mg, po bid coadministered with 100 mg, po bid of ritonavir and 300 mg, po qd of atazanavir; type: ADME, organism-based; design: dose 400 mg, route oral; conditions: human, in vivo; method in brief: as §1
[21] = Apparent oral clearance in HIV-1 infected patient at 400 mg, po bid coadministered with 100 mg, po bid of ritonavir with NRTI; type: ADME, organism-based; conditions: human, in vivo; method in brief: as §2
[22] = Cmax in HIV-1 infected patient at 400 mg, po bid coadministered with 100 mg, po bid of ritonavir and NRTI; type: ADME, organism-based; design: dose 400 mg, route oral; conditions: human, in vivo; method in brief: as §2
[23] = AUC in HIV-1 infected patient at 400 mg, po bid coadministered with 100 mg, po bid of ritonavir and NRTI; type: ADME, organism-based; conditions: human, plasma; method in brief: as §2
[24] = Half life in HIV-1 infected patient at 400 mg, po bid coadministered with 100 mg, po bid of ritonavir and 300 mg, po qd of atazanavir; type: ADME, organism-based; conditions: human, in vivo; method in brief: as §1
[25] = AUC in HIV-1 infected patient at 400 mg, po bid coadministered with 100 mg, po bid of ritonavir and 300 mg, po qd of atazanavir; type: ADME, organism-based; conditions: human, plasma; method in brief: as §1
[26] = Half life in HIV-1 infected patient at 400 mg, po bid coadministered with 100 mg, po bid of ritonavir and NRTI; type: ADME, organism-based; conditions: human, in vivo; method in brief: as §2

- Cmax [1]: 2740 ng/mL
- AUC [2]: 30300 ng·h/mL
- half-life [3]: 7.79 h
- AUC [4]: 26400 ng·h/mL
- CL/F [5]: 185 mL/min
- half-life [6]: 7.21 h
- CL/F [7]: 154 mL/min
- Cmax [8]: 2260 ng/mL
Structure (SMILES): COC(=O)N[C@H](C(=O)N[C@@H](Cc1ccccc1)[C@@H](O)CN(Cc1ccc(-c2ccccn2)cc1)NC(=O)[C@@H](NC(=O)OC)C(C)(C)C)C(C)(C)C [ATAZANAVIR]

- Cmax [9]: 468 ng/mL
- CL/F (Homo sapiens [10]): 440 mL/min
- Cmax [11]: 869 ng/mL
- Cmax [12]: 525 ng/mL
- CL/F (Homo sapiens [13]): 199 mL/min
- AUC [14]: 3580 ng·h/mL
- half-life [15]: 4.03 h
- AUC [16]: 7770 ng·h/mL
- AUC [17]: 3290 ng·h/mL
- half-life [18]: 4.58 h
Structure (SMILES): CC(C)c1nc(CN(C)C(=O)N[C@H](C(=O)N[C@@H](Cc2ccccc2)C[C@H](O)[C@H](Cc2ccccc2)NC(=O)OCc2cncs2)C(C)C)cs1 [RITONAVIR]

- CL/F [19]: 133 mL/min
- Cmax [20]: 5250 ng/mL
- CL/F [21]: 99 mL/min
- Cmax [22]: 6850 ng/mL
- AUC [23]: 59700 ng·h/mL
- half-life [24]: 6.56 h
- AUC [25]: 48500 ng·h/mL
- half-life [26]: 8.21 h
Structure (SMILES): Cc1cccc(C)c1OCC(=O)N[C@@H](Cc1ccccc1)[C@@H](O)C[C@H](Cc1ccccc1)NC(=O)[C@H](C(C)C)N1CCCNC1=O [LOPINAVIR]

— ChEMBL document CHEMBL1671853, “Decrease of atazanavir and lopinavir plasma concentrations in a boosted double human immunodeficiency virus protease inhibitor salvage regimen” (Antimicrob Agents Chemother, 2008)
